Source: ChEMBL document CHEMBL1914341, “Anti-tumoral activities of dioncoquinones B and C and related naphthoquinones gained from total synthesis or isolation from plants” (Eur J Med Chem, 2011)

What was measured:
[1] = Cytotoxicity against human INA-6 cells assessed as viable fractions using annexin V-FITC/propidium iodide staining by flow cytometry; type: functional, cell-based
In short: (§1)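 Human multiple myeloma INA-6 cells or mononuclear cells from peripheral blood of healthy donors exposed to a range of compound concentrations. Viable fraction taken as annexin V/PI double-negative cells; EC50 derived.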

[2] = test system: PBMC; assay: Cytotoxicity against human PBMC cells assessed as viable fractions using annexin V-FITC/propidium iodide staining by flow cytometry; type: cell-based; in short: as §1

| SMILES | EC50 [1] [µM] | EC50 [2] [µM] |
| --- | --- | --- |
| CC1=C(O)C(=O)c2c(ccc(O[C@@H]3O[C@H](CO)[C@@H](O)[C@H](O)[C@H]3O)c2O)C1=O [DIONCOQUINONE A] | 29 | – |
| CC1=C(O)C(=O)c2cc(O)ccc2C1=O | > 100 | – |
| COC1=C(C)C(=O)c2ccc(O)c(O)c2C1=O | > 100 | – |
| CC1=CC(=O)c2cc(O)ccc2C1=O | 13 | 17 |
| CC1=C(O)C(=O)c2c(O)ccc(O)c2C1=O | > 100 | – |
| CC1=C(O)C(=O)c2c(cc(O)c(O)c2O)C1=O | 7 | 70 |
| COc1cc2c(cc1OC)C(=O)C(O)=C(C)C2=O | > 100 | – |
| COc1ccc2c(c1)C(=O)C(O)=C(C)C2=O | > 100 | 50 |
| CC1=C(O)C(=O)c2cc(O)c(O)cc2C1=O | 52 | – |
| COc1cc2c(c(OC)c1OC)C(=O)C(O)=C(C)C2=O | > 100 | – |
| COc1ccc2c(c1O)C(=O)C(O)=C(C)C2=O | > 100 | – |
| COc1cc2c(cc1OC)C(=O)C(C)=CC2=O | 6 | 6.5 |
| COc1ccc2c(c1OC)C(=O)C(O)=C(C)C2=O | > 100 | – |
| COc1c(O)cc2c(c1O)C(=O)C(O)=C(C)C2=O [DIONCOQUINONE E] | 100 | – |
| COC1=C(C)C(=O)c2cc(OC)c(O)c(O)c2C1=O [DIONCOQUINONE D] | 80 | – |
| CC1=CC(=O)c2c(O)cccc2C1=O [PLUMBAGIN] | 0.8 | 0.8 |
| COc1cc2c(c(O)c1O)C(=O)C(O)=C(C)C2=O [DIONCOQUINONE C] | 14 | – |
| N[C@@H](Cc1ccc(N(CCCl)CCCl)cc1)C(=O)O [MELPHALAN] | 2 | 3 |
| COc1ccc2c(c1OC)C(=O)C=C(C)C2=O | 15 | 13 |
| COc1cccc2c1C(=O)C=C(C)C2=O | 4 | 16 |
| CC1=CC(=O)c2c(ccc(O)c2O)C1=O | 75 | 100 |
| CC1=C(O)C(=O)c2c(O)cccc2C1=O [DROSERONE] | > 100 | – |
| COc1cc2c(c(OC)c1OC)C(=O)C=C(C)C2=O | 8 | 7.5 |
| CC1=C(O)C(=O)c2c(ccc(O)c2O)C1=O [DIONCOQUINONE B] | 11 | – |
